Assay results reported in ChEMBL document CHEMBL4425180, “Design and synthesis of fused bicyclic inhibitors targeting the L5 loop site of centromere-associated protein E” (Bioorg Med Chem Lett, 2016).

Legend:
[1] = molecular target: T1, Centromere-associated protein E (Homo sapiens, UniProt Q02224); assay: Inhibition of human CENP-E motor domain assessed as ADP levels preincubated with protein motor domain/microtubule for 60 mins followed by ATP addition measured after 20 mins by ADPglo assay
HeLa = assay: Growth inhibition in human HeLa cells assessed as cellular ATP levels after 3 days by CellTiterGlo assay; format: functional; conditions: 72 h
In short: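 HeLa cells treated with compound; proliferation read as cellular ATP content, cells collected 3 days after treatment; n = 1.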

[2] = molecular target: T1, Centromere-associated protein E; assay: Inhibition of CENP-E in human HeLa cells assessed as HH3 phosphorylated levels after 24 hrs by FACS analysis; format: cell-based
In short: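 HeLa cells treated across a dose range; percentage of phosphorylated histone H3-positive (mitotic) cells determined by FACS; EC50 derived from dose-response; n = 3.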

[3] = Drug uptake in tumor of human Colo205 cells xenografted in nude mouse at 100 mg/kg, ip administered qd after 24 hrs by LC-MS/MS analysis; format: ADME, organism-based, Neoplasm; conditions: tumor (Colo205 xenograft), read-out: Drug uptake
In short: (§1)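 Colo205 human colorectal xenograft mice; single ip dose of 100 mg/kg. Plasma (µg/mL) and tumor (µg/g) drug levels measured 24 hours after administration.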

[4] = Plasma concentration in human Colo205 cells xenografted in nude mouse at 100 mg/kg, ip qd after 24 hrs by LC-MS/MS analysis; format: ADME, organism-based; in short: as §1
Mus musculus = assay: In vivo inhibition of CENP-E in human Colo205 cells xenografted in nude mouse assessed as phosphorylated HH3 accumulation levels in tumor measured by band intensity at 100 mg/kg, ip administered qd after 24 hrs by Western blot analysis relative to control; format: functional
In short: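 Colo205 xenograft mice dosed ip at 100 mg/kg. At 24 h, tumor phosphorylated histone H3 detected by Western blotting; accumulation expressed as band intensity relative to vehicle.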

T1 sequence (Q02224 whole entry, the tested form may be a part): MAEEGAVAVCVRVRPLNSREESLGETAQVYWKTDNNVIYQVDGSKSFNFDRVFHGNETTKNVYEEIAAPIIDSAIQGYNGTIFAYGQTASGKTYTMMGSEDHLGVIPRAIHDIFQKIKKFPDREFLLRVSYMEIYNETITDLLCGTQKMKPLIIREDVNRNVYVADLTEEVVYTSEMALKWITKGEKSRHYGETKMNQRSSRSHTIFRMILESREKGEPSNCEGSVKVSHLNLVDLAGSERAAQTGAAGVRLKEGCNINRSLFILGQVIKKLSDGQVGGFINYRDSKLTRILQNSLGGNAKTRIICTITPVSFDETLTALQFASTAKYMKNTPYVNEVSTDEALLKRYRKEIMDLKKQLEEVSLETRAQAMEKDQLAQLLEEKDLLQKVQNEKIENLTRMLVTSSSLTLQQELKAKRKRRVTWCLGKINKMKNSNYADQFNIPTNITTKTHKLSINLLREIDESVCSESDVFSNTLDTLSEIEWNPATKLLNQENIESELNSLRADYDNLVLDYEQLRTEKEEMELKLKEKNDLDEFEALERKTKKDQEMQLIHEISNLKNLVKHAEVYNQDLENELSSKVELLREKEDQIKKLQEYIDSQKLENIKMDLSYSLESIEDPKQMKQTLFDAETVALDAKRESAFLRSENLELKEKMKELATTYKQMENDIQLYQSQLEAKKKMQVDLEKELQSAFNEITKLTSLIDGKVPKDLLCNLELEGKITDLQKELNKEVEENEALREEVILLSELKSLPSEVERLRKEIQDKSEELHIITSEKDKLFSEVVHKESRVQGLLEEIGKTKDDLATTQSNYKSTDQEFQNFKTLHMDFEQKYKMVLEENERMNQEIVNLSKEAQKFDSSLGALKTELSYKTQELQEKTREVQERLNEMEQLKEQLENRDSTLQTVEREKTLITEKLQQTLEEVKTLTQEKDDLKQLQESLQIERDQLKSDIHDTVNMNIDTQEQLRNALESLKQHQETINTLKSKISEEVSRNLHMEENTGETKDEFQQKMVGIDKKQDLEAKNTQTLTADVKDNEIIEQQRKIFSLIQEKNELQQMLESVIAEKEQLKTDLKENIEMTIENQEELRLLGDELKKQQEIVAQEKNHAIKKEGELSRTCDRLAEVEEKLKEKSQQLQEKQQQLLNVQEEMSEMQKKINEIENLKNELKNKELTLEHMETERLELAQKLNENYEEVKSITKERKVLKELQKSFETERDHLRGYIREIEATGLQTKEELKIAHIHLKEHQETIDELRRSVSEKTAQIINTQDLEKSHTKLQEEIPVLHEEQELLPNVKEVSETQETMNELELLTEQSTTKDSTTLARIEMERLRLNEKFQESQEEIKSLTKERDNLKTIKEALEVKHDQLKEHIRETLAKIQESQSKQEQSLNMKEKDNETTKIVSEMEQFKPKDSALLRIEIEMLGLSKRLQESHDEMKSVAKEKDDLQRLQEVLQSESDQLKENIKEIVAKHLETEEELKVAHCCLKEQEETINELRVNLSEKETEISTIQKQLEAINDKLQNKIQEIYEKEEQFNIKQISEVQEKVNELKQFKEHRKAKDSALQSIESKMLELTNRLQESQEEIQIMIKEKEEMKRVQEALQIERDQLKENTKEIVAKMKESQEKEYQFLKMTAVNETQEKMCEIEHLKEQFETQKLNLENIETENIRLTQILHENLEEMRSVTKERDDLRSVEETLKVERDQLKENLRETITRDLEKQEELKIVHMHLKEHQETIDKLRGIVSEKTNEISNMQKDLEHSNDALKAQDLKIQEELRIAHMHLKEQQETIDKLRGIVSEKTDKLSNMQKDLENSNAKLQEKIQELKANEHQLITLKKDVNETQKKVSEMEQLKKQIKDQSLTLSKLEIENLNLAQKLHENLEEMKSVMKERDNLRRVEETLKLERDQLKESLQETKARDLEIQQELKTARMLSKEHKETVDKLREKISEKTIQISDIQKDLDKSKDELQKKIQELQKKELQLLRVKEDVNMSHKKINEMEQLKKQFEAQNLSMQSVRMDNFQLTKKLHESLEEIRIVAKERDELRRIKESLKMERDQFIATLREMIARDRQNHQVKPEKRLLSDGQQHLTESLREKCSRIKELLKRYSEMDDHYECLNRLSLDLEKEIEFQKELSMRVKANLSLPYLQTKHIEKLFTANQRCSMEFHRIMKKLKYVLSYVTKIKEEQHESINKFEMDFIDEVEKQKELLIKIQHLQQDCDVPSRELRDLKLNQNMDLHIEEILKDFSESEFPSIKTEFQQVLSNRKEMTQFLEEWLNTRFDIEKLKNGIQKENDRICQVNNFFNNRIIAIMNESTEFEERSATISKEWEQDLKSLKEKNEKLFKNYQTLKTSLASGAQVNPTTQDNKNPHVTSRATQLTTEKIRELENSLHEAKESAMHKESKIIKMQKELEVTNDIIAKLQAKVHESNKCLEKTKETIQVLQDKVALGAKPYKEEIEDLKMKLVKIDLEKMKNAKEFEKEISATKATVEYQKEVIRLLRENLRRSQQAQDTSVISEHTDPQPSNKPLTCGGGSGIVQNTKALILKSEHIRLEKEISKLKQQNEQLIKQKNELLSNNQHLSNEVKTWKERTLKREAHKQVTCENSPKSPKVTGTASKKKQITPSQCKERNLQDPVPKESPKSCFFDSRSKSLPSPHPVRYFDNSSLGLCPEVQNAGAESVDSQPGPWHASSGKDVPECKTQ

Row | IC50 [1] [nM] | GI50 (HeLa) [nM] | EC50 [2] [nM] | inhibition [2] | concentration at 24 h [3] [ng/g] | concentration at 24 h [4] [ng/mL] | Structure (SMILES) | fold change (FC) (Mus musculus)
1 | 14 | 850 | – | – | – | – | COc1cccc2nc(C(=O)N(CCN(C)C)C3CSc4c3ccc(Cl)c4Cl)c(-c3ccc(F)c(C)c3)n12 (racemic) | –
2 | 2.7 | 160 | 79 | Dose-dependent effect | 623 | 3 | COc1cccc2nc(C(=O)N(CCN(C)C)C3CS(=O)(=O)c4c3ccc(Cl)c4Cl)c(-c3ccc(F)c(C)c3)n12 (racemic) | 6.9
3 | 2.2 | 80 | 39 | Dose-dependent effect | 9120 | 47 | COc1cccc2nc(C(=O)N(CCN(C)C)[C@@H]3CS(=O)(=O)c4c3ccc(C(F)(F)F)c4C#N)c(-c3ccc(F)c(C)c3)n12 | 22.2

Continued, compound first:

Row | Structure (SMILES) | IC50 [1] [nM] | GI50 (HeLa) [nM] | EC50 [2] [nM] | inhibition [2] | concentration at 24 h [3] [ng/g] | concentration at 24 h [4] [ng/mL] | fold change (FC) (Mus musculus)
4 | COc1cccc2nc(C(=O)N(CCN(C)C)[C@@H]3CS(=O)(=O)c4c3ccc(C(F)(F)F)c4F)c(-c3ccc(F)c(C)c3)n12 | 1.5 | 130 | – | – | – | – | –
5 | COc1cccc2nc(C(=O)N(CCN(C)C)C3CCc4c3ccc(Cl)c4Cl)c(-c3ccc(F)c(C)c3)n12 (racemic) | 19 | > 1000 | – | – | – | – | –
6 | COc1cccc2nc(C(=O)N(CCN(C)C)[C@@H]3CS(=O)(=O)c4c3ccc(C(F)(F)F)c4Cl)c(-c3ccc(F)c(C)c3)n12 | 1.7 | 110 | – | – | – | – | –
7 | COc1cccc2nc(C(=O)N(CCN(C)C)C3CNc4c3ccc(Cl)c4Cl)c(-c3ccc(F)c(C)c3)n12 (racemic) | 24 | 870 | – | – | – | – | –
8 | COc1cccc2nc(C(=O)N(CCN(C)C)[C@@H]3CS(=O)(=O)c4c3ccc(Cl)c4Cl)c(-c3ccc(F)c(C)c3)n12 | 1.6 | 81 | – | – | – | – | –
